Screens (PubChem BioAssay)
RORa inhibitor – inhibitors of human nuclear receptor RORA; AID 561; hit rate 0.43% among 65,000; CHO-K1 Gal4-RORA LBD luciferase reporter, luminescence; inhibition, % at 10 µM; P35398;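 active means inhibition above the mean of all tested compounds plus 3 SD, cut at about 52% in these data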;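 further: 0% = RORA-transfected cells with DMSO and 100% = mock-transfected cells lacking RORA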
Target sequence (P35398 whole entry, looked up, the tested form may be a part): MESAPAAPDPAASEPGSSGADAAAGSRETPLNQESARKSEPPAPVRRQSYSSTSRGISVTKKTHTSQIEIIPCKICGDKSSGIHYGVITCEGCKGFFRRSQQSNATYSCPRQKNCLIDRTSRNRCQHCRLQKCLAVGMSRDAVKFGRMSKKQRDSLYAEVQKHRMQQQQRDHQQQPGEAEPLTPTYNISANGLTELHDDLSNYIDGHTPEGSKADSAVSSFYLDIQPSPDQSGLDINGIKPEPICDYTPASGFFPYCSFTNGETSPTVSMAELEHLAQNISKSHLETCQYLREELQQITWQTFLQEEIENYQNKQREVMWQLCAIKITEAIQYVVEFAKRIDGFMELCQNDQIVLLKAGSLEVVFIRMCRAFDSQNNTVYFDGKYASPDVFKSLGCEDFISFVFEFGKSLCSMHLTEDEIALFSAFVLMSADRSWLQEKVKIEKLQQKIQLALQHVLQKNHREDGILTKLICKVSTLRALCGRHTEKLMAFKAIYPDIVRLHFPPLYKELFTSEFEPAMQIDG
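test system = CHO-K1 Gal4-RORA LBD luciferase reporter cells | dosing = 10 µM single point | times = 20 h compound treatment, 37 °C | signal = luciferase luminescence | read-out = % inhibition of basal luciferase versus +RORA/-RORA DMSO controls | benchmarks = mock-transfected cells as 100%, +RORA DMSO cells as 0% | replicates = tested once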
* hit, by the source's call. The entries come from a sample that favours hits as a whole.

SMILES	RORa inhibitor
CN(C)Cc1cc(C(C)(C)c2cc(CN(C)C)c(O)c(CN(C)C)c2)cc(CN(C)C)c1O	-1
CCN(C(=O)c1cn(CC)c(=O)c2cc(OC)c(OC)cc12)c1ccccc1C	3
Cc1ccc(-c2ccc(=O)n(CC(=O)Nc3cccc(C(=O)N4CCN(C)CC4)c3)n2)cc1	9
c1ccc(Oc2ccc(-n3cnnn3)cc2)cc1	5
CC(C)OC(=O)CSc1nnnn1-c1ccc2c(c1)OCCO2	-54
CCOC(=O)c1[nH]c(C)c(C(=O)c2cc(F)ccc2F)c1C	8
Cc1noc(C)c1S(=O)(=O)Nc1ccc(C(=O)N2CCN(c3ccc(Cl)cc3)CC2)cc1	60*
COCCNS(=O)(=O)c1cccc2cccnc12	-8
CCc1ccc(-c2nc(CSCC(=O)N3CCN(c4ccccn4)CC3)c(C)o2)cc1	48
Nc1nc2ccccc2n1/N=C/c1ccc(Br)cc1	-70
O=C(NC1=NCCS1)C1COc2ccccc2O1 (stereo not drawn)	72*
c1ccc2c(c1)CCN(c1ncnc3c1[nH]c1ccccc13)C2	89*
O=C(CSc1nnnn1-c1ccccc1)Nc1nsc(-c2ccc(Cl)cc2)n1	71*
COc1ccc(Nc2nc(N3CCCC3)c3ccccc3n2)cc1	10
Cc1oc(-c2ccc3c(c2)OCCO3)cc1C(=O)NC(CCC(=O)O)C(=O)O (stereo not drawn)	-1
O=C(CSc1nnc(-c2cccnc2)o1)OC1CCCCC1	-2
CC1CCN(c2nc3c(c(=O)n(C)c(=O)n3C)n2Cc2ccccc2)CC1	-14
O=C(Nc1cccc(Br)c1)c1cc2ccccc2o1	-71
O=C(c1ccc(Cn2c(=O)[nH]c3ccccc3c2=O)cc1)N1CCN(c2ccccc2)CC1	-10
CC12CN3CC(C)(CN(C1)C3c1ccc(Br)cc1)C2 (stereo not drawn)	29
Cc1cc(C)n(-c2nc(C)nc(N)n2)n1	-24
Cc1cccc(-n2ncc3c(N(C)C4CCCCC4)ncnc32)c1	73*
C=CCSc1nc2ccccc2n1Cc1nnc(-c2cccs2)o1	18
CCOC(=O)Cc1csc(NC(=O)CSc2nc3cccnc3n2CC)n1	-2
Cc1csc(SCCn2c(N3CCCC3)nc3c2c(=O)[nH]c(=O)n3C)n1	8
SMILES	RORa inhibitor
c1ccc(CN2CCN(c3ncnc4c3[nH]c3ccccc34)CC2)cc1	67*
CCCCc1ccc(C2C(C#N)=C(N)SC(N)=C2C#N)s1	-8
CC(C)(C)c1ccc(C(=O)N2CCC(C(=O)NCc3ccncc3)CC2)cc1	-60
CC(=O)N1CCc2cc(S(=O)(=O)NCCC3=CCCCC3)ccc21	57*
COc1ccc2[nH]c(=O)c3c(c2c1)OC(C)(C)C=C3	58*
COc1ccc2nc(NC(=O)c3cccc(OCc4c(C)noc4C)c3)sc2c1	-86
Cc1ccc(C(=O)CSc2nnc(CNc3ccc(C)cc3C)o2)cc1	-3
COc1ccc(Cl)cc1NC(=O)c1cnc2n(c1=O)CCS2	-8
CN=c1scc(C)n1/N=C/c1ccc(O)cc1O	63*
Cc1cc(C)n(S(=O)(=O)c2ccc3ccccc3c2)n1	18
CCCCC(=O)NC(Nc1ccc(C)cn1)(C(=O)OCC)C(F)(F)F (stereo not drawn)	22
COCCNC(=O)CSCc1nc(-c2ccc(SC)cc2)oc1C	89*
COC(=O)c1cc(Br)c(=O)n(-c2ccc(OC)cc2)c1	-8
Cc1cc(NC(=O)CSc2ncnc3ccccc23)no1	-3
CCCCNC(=O)c1cc2c(=O)n3cccc(C)c3nc2n(Cc2ccncc2)c1=N	20
CC1CCCN(S(=O)(=O)c2ccc3c(c2)CCN3C(=O)C2CCC2)C1 (stereo not drawn)	13
O=C1C(=O)N(CCCn2ccnc2)C(c2cccnc2)/C1=C(/O)c1ccccc1 (stereo not drawn)	-10
CN(C)c1ccc(-c2ccccc2)nn1	-56
O=C(NCc1ccc(F)cc1)c1cc2n(n1)C(C(F)(F)F)CC(C1CC1)N2 (stereo not drawn)	-64
CNc1sc(C(=O)c2cccs2)c(N)c1-c1nc2ccccc2s1	-33
Cn1c(COc2ccccc2)nnc1SCC(=O)NCc1ccccc1	9
COc1cccc(NC(=O)Cc2nnc(SCC(=O)c3ccccc3)n2C)c1	3
COc1ccc2oc(=O)c(C(=O)N3CCc4ccccc43)cc2c1	11
Cc1cc(C)cc(-n2cc3c(=O)n(C)c(=O)n(C)c3c2)c1	-16
Cc1cccc(-n2ncc3c(N(CCO)CCO)ncnc32)c1	-68
SMILES	RORa inhibitor
CN(C)c1ccc(-c2nc3ccccc3n2C)cc1	62*
COc1ccc(C(=O)Nc2ccc(C)cn2)c(OC)c1	78*
COc1ccc(-c2nc(CS(=O)CC(=O)NCc3ccco3)c(C)o2)cc1 (stereo not drawn)	-13
O=C(CN(Cc1ccco1)C(=O)CNS(=O)(=O)c1ccc(Cl)cc1)NCc1ccc(F)cc1	8
O=C(c1cc2ccccc2o1)c1nc2c(n1O)CCCCC2	-56
CCCc1ccc(-c2ccc(F)c(N)c2)nc1	69*
O=C(Nc1ccc2c(c1)OCO2)c1cnn2cccnc12	-61
CSc1nnc(Cn2c(=O)sc3ccccc32)n1-c1ccccc1C	5
CCOc1ccc(C(=O)N2CCCC2C(=O)O)cc1 (stereo not drawn)	7
O=S(=O)(c1ccccc1)N1CCN(c2cc(-c3ccccc3)nc3ncnn23)CC1	70*
CCCCn1c(SCC(=O)N2CCN(c3ccccc3)CC2)nc2ccsc2c1=O	16
c1ccc2c(c1)CCN(c1nc3cc4c(cc3s1)OCCO4)C2	64*
CCOc1ccc(NC(=O)c2cc3n(n2)C(C(F)(F)F)CC(c2ccco2)N3)cc1 (stereo not drawn)	-60
CCOC(=O)c1ccccc1NC(=O)CSc1nnnn1C1CCCCC1	-54
CCCCn1nnc(NC(=O)CC23CC4CC(CC(C4)C2)C3)n1	18
c1ccc(-c2nc(N3CCCCCC3)c3ccccc3n2)nc1	79*
Oc1ccc(-c2nnc(SCC3CCCCC3)o2)cc1	-59
CC1CCN(c2nc3ccc(C(=O)O)cc3s2)CC1	92*
C=CCOc1nc2c(c(=O)n(C)c(=O)n2C)n1Cc1ccc(Cl)cc1	58*
O=C(CN(Cc1ccco1)S(=O)(=O)c1cccs1)Nc1ccccc1C(F)(F)F	-9
CCCCOC(=O)c1[nH]c2c(c1C)C(=O)CC(c1cc(OC)c(OC)c(OC)c1)C2 (stereo not drawn)	64*
O=C(C1CCCN(S(=O)(=O)c2cccs2)C1)N1CCN(C2CCCCC2)CC1 (stereo not drawn)	-19
O=c1c2ccccc2nc2sc3ccccc3n12	-60
COc1cc(CC(NC(C)=O)C(=O)NC2CCN(c3nc(C)cc(C)c3C#N)CC2)cc(OC)c1 (stereo not drawn)	75*
CC(=O)c1ccc(N2CCN(C(=O)c3ccc(OCc4c(C)noc4C)cc3)CC2)cc1	9
SMILES	RORa inhibitor
O=C(Nc1ccccc1C(=O)N1CCOCC1)c1ccncc1	-16
CCCn1nnnc1SCC(=O)N(C(C)C)C(C)C	3
c1cncc(-c2nn3c(-c4ccncc4)nnc3s2)c1	-17
O=c1oc2ccccc2n1CSc1nc2ccccc2s1	-66
CCOc1ccccc1-n1c(COc2ccc(C)cc2)nnc1SCC(N)=O	7
CC(=O)NC(Cc1ccccc1)C(=O)NC1CCN(C(=O)NC2CCCCC2)CC1 (stereo not drawn)	3
O=C(CSc1cccc2cccnc12)N1CCCC1	-5
CC(=O)N1CCc2cc(S(=O)(=O)NC3CCCc4ccccc43)ccc21 (stereo not drawn)	24
